Measurements taken from ChEMBL document CHEMBL2396581, “20(S)-Protopanaxadiol (PPD) analogues chemosensitize multidrug-resistant cancer cells to clinical anticancer drugs” (Bioorg Med Chem, 2013).

Legend:
Format in all cases: cell-based
[1] = target: T1, ATP-dependent translocase ABCB1 (Homo sapiens, UniProt P08183); test: Inhibition of p-gp in human KB/VCR cells assessed as potentiation of 1 uM docetaxel-induced cytotoxicity at 5 uM after 72 hrs by MTT assay
In short: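 KBvcr cells seeded at 5 × 10^3 per well were cotreated with 5 μM compound and 1 μM docetaxel for 72 h. Survival (%) was read by MTT and compared with wells without docetaxel.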

[2] = target: T1, ATP-dependent translocase ABCB1; test: Inhibition of p-gp in human KB/VCR cells assessed as intracellular accumulation of adriamycin at 5 uM after 3 hrs by fluorescence assay relative to control
In short: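 KBvcr cells plated at 1 × 10^5 per well were given ADM (final 10 μM) with 5 μM compound for 3 h. After ice-cold PBS wash and lysis in 1% SDS, intrinsic ADM fluorescence (ex 485/em 590 nm) was read. Results are expressed as a ratio to the ADM-only control, mean ± SD, n = 3.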

[3] = Cytotoxicity against human KB/VCR cells assessed as cell viability at 5 uM after 72 hrs by MTT assay
In short: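 KB/VCR cells in DMEM with 10% FBS and penicillin/streptomycin, 37 °C, 5% CO2. Cells were allowed to attach for 12 h, then exposed to compound for 72 h. MTT was added for 4 h and formazan read at 490 nm.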

[4] = target: T1, ATP-dependent translocase ABCB1; test: Inhibition of p-gp in human KB/VCR cells assessed as potentiation of adriamycin-induced cytotoxicity at 5 uM after 72 hrs by MTT assay
[5] = target: T1, ATP-dependent translocase ABCB1; test: Inhibition of p-gp in human KB/VCR cells assessed as potentiation of vincristine-induced cytotoxicity at 5 uM after 72 hrs by MTT assay
[6] = target: T1, ATP-dependent translocase ABCB1; test: Inhibition of p-gp in human KB/VCR cells assessed as intracellular accumulation of rhodamine123 at 3 uM after 2 hrs by microplate fluorometric analysis
In short: (§1)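 KBvcr cells plated at 1 × 10^5 per well were pretreated with graded compound concentrations, then given Rhodamine123 10 μM for 2 h at 37 °C. Cells were washed with ice-cold PBS and lysed in 1% SDS. Fluorescence (ex 494/em 517 nm) was read on a microplate fluorometer and compared with untreated cells. Three independent experiments.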

[7] = target: T1, ATP-dependent translocase ABCB1; test: Inhibition of p-gp in human KB/VCR cells assessed as intracellular accumulation of rhodamine123 at 2 uM after 2 hrs by microplate fluorometric analysis; in short: as §1
[8] = target: T1, ATP-dependent translocase ABCB1; test: Inhibition of p-gp in human KB/VCR cells assessed as intracellular accumulation of rhodamine123 at 0.5 uM after 2 hrs by microplate fluorometric analysis; in short: as §1
[9] = target: T1, ATP-dependent translocase ABCB1; test: Inhibition of p-gp in human KB/VCR cells assessed as intracellular accumulation of rhodamine123 after 2 hrs by microplate fluorometric analysis
In short: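 KBvcr cells plated at 1 × 10^5 per well and incubated 2 h at 37 °C in CO2 incubator with 10 μM Rhodamine123, with or without test compounds. Cells washed with ice-cold PBS, then lysed in 1% SDS/PBS. Fluorescence read at ex 494/em 517 nm. Accumulation ratio taken relative to untreated cells. Mean SD of three independent experiments.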

[10] = target: T1, ATP-dependent translocase ABCB1; test: Inhibition of p-gp in human KB/VCR cells assessed as potentiation of adriamycin-induced cytotoxicity at 5 uM after 72 hrs by MTT assay relative to verapamil
[11] = target: T1, ATP-dependent translocase ABCB1; test: Inhibition of p-gp in human KB/VCR cells assessed as potentiation of vincristine-induced cytotoxicity at 5 uM after 72 hrs by MTT assay relative to verapamil
[12] = target: T1, ATP-dependent translocase ABCB1; test: Inhibition of p-gp in human KB/VCR cells assessed as potentiation of 1 uM docetaxel-induced cytotoxicity at 5 uM after 72 hrs by MTT assay relative to verapamil
[13] = target: T1, ATP-dependent translocase ABCB1; test: Inhibition of p-gp in human KB/VCR cells assessed as potentiation of 100 nM docetaxel-induced cytotoxicity after 72 hrs by MTT assay
In short: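 KBvcr cells cultured 72 h with fixed 100 nM docetaxel and graded modulator concentrations. Viability read by MTT, formazan at 490 nm. EC50 calculated from dose–response. Mean SD of three independent experiments.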

[14] = target: T1, ATP-dependent translocase ABCB1; test: Inhibition of p-gp in human KB/VCR cells assessed as intracellular accumulation of rhodamine123 at 1 uM after 2 hrs by microplate fluorometric analysis; in short: as §1

T1 sequence (P08183 whole entry): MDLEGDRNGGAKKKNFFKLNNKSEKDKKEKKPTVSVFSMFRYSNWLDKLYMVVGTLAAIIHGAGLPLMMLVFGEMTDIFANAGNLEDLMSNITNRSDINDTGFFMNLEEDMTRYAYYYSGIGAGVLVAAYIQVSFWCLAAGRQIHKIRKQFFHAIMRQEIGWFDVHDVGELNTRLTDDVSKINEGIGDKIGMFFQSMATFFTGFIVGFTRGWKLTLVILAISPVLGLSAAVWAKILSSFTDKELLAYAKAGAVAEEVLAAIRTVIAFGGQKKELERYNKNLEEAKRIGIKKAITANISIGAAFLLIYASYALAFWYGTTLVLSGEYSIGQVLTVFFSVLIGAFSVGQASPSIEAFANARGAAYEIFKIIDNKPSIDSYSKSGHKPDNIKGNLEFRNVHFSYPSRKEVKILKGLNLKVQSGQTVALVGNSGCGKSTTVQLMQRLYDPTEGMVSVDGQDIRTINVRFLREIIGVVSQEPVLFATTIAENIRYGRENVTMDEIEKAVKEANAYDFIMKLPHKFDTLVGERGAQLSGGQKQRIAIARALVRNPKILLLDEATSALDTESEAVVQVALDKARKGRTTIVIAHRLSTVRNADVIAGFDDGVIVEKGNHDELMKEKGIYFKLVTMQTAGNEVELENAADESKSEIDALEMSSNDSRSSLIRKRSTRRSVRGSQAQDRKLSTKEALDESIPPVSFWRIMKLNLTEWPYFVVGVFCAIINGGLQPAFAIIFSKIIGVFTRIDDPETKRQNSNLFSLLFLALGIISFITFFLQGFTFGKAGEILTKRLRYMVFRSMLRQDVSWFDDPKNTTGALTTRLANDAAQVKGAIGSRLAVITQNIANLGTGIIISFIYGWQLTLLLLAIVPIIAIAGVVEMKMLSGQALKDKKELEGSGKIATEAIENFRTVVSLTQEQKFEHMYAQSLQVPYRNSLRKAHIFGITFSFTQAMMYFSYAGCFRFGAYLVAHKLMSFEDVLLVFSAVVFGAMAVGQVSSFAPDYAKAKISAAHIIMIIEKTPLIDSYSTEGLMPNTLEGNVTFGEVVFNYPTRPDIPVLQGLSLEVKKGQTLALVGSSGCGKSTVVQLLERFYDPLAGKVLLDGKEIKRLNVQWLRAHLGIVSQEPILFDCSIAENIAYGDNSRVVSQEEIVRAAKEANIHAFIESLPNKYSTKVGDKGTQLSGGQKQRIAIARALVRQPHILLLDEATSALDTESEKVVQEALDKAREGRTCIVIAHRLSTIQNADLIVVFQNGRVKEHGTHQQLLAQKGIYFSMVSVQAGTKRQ

CC1(C)[C@@H](O)CC[C@]2(C)[C@H]3C[C@@H](O)[C@@H]4[C@@H]([C@@](C)(O)CCCNCCc5ccc6c(c5)OCO6)CC[C@@]4(C)[C@]3(C)CC[C@@H]12
inhibition (INH) [1]: Active

CC1(C)[C@@H](O)CC[C@]2(C)[C@H]3C[C@@H](O)[C@@H]4[C@@H]([C@@](C)(O)CCCNCCCc5ccccc5)CC[C@@]4(C)[C@]3(C)CC[C@@H]12
fold change (FC) [2]: 1.3 | inhibition (INH) [1]: Active | Activity [3]: Toxic

CC1(C)[C@@H](O)CC[C@]2(C)[C@H]3C[C@@H](O)[C@@H]4[C@@H]([C@@](C)(O)CCCNCc5ccccn5)CC[C@@]4(C)[C@]3(C)CC[C@@H]12
inhibition (INH) [1]: Active

CC1(C)[C@@H](O)CC[C@]2(C)[C@H]3C[C@@H](O)[C@@H]4[C@@H]([C@@](C)(O)CCCNCc5cccnc5)CC[C@@]4(C)[C@]3(C)CC[C@@H]12
fold change (FC) [2]: 1.3 | inhibition (INH) [4]: Active | inhibition (INH) [5]: Active | inhibition (INH) [1]: Active

CC1(C)[C@@H](O)CC[C@]2(C)[C@H]3C[C@@H](O)[C@@H]4[C@@H]([C@@](C)(O)CCCNCc5ccncc5)CC[C@@]4(C)[C@]3(C)CC[C@@H]12
inhibition (INH) [1]: Active

COc1ccc(NCCC[C@](C)(O)[C@H]2CC[C@]3(C)[C@@H]2[C@H](O)C[C@@H]2[C@@]4(C)CC[C@H](O)C(C)(C)[C@@H]4CC[C@]23C)cc1
inhibition (INH) [1]: Not Active

CC1(C)[C@@H](O)CC[C@]2(C)[C@H]3C[C@@H](O)[C@@H]4[C@@H]([C@@](C)(O)CCCNCc5ccccc5)CC[C@@]4(C)[C@]3(C)CC[C@@H]12
RFU [6]: 95300 | RFU [7]: 57000 | RFU [8]: 39800 | fold change (FC) [2]: 1.3 | inhibition (INH) [9]: Dose-dependent effect | fold change (FC) [10]: 1.3 | fold change (FC) [11]: 1.3 | fold change (FC) [12]: 1.5 | inhibition (INH) [1]: Active | inhibition (INH) [13]: Dose-dependent effect

C[C@H](NCCC[C@](C)(O)[C@H]1CC[C@]2(C)[C@@H]1[C@H](O)C[C@@H]1[C@@]3(C)CC[C@H](O)C(C)(C)[C@@H]3CC[C@]12C)c1ccccc1
inhibition (INH) [1]: Active | Activity [3]: Toxic

COc1ccc(CNCCC[C@](C)(O)[C@H]2CC[C@]3(C)[C@@H]2[C@H](O)C[C@@H]2[C@@]4(C)CC[C@H](O)C(C)(C)[C@@H]4CC[C@]23C)cc1
inhibition (INH) [1]: Active

CC1(C)[C@@H](O)CC[C@]2(C)[C@H]3C[C@@H](O)[C@@H]4[C@@H]([C@@](C)(O)CCCNCc5ccc(F)cc5)CC[C@@]4(C)[C@]3(C)CC[C@@H]12
inhibition (INH) [1]: Active | Activity [3]: Toxic

CC1(C)[C@@H](O)CC[C@]2(C)[C@H]3C[C@@H](O)[C@@H]4[C@@H]([C@@](C)(O)CCCNCc5ccc(Cl)cc5)CC[C@@]4(C)[C@]3(C)CC[C@@H]12
inhibition (INH) [1]: Active | Activity [3]: Toxic

COc1ccc(CNCCC[C@](C)(O)[C@H]2CC[C@]3(C)[C@@H]2[C@H](O)C[C@@H]2[C@@]4(C)CC[C@H](O)C(C)(C)[C@@H]4CC[C@]23C)cc1OC
inhibition (INH) [1]: Active

CC1(C)[C@@H](O)CC[C@]2(C)[C@H]3C[C@@H](O)[C@@H]4[C@@H]([C@@](C)(O)CCCNCCc5ccccc5)CC[C@@]4(C)[C@]3(C)CC[C@@H]12
RFU [6]: 105300 | RFU [7]: 63700 | RFU [14]: 48700 | RFU [8]: 43200 | fold change (FC) [2]: 1.3 | inhibition (INH) [9]: Dose-dependent effect | fold change (FC) [10]: 1.4 | fold change (FC) [11]: 1.8 | fold change (FC) [12]: 2.6 | inhibition (INH) [1]: Active | inhibition (INH) [13]: Dose-dependent effect

CC1(C)[C@@H](O)CC[C@]2(C)[C@H]3C[C@@H](O)[C@@H]4[C@@H]([C@@](C)(O)CCCNCCc5ccc(Cl)cc5)CC[C@@]4(C)[C@]3(C)CC[C@@H]12
fold change (FC) [2]: 1.3 | inhibition (INH) [1]: Active | Activity [3]: Toxic

CC1(C)[C@@H](O)CC[C@]2(C)[C@H]3C[C@@H](O)[C@@H]4[C@@H]([C@@](C)(O)CCCNCCc5ccc([N+](=O)[O-])cc5)CC[C@@]4(C)[C@]3(C)CC[C@@H]12
fold change (FC) [2]: 1.3 | inhibition (INH) [1]: Active | Activity [3]: Toxic

COc1ccc(CCNCCC[C@](C)(O)[C@H]2CC[C@]3(C)[C@@H]2[C@H](O)C[C@@H]2[C@@]4(C)CC[C@H](O)C(C)(C)[C@@H]4CC[C@]23C)cc1OC
fold change (FC) [2]: 1.3 | inhibition (INH) [4]: Active | inhibition (INH) [5]: Active | inhibition (INH) [1]: Active

CNCCC[C@](C)(O)[C@H]1CC[C@]2(C)[C@@H]1[C@H](O)C[C@@H]1[C@@]3(C)CC[C@H](O)C(C)(C)[C@@H]3CC[C@]12C
inhibition (INH) [1]: Not Active

CCNCCC[C@](C)(O)[C@H]1CC[C@]2(C)[C@@H]1[C@H](O)C[C@@H]1[C@@]3(C)CC[C@H](O)C(C)(C)[C@@H]3CC[C@]12C
inhibition (INH) [1]: Not Active

CCCNCCC[C@](C)(O)[C@H]1CC[C@]2(C)[C@@H]1[C@H](O)C[C@@H]1[C@@]3(C)CC[C@H](O)C(C)(C)[C@@H]3CC[C@]12C
inhibition (INH) [1]: Not Active

CC(C)NCCC[C@](C)(O)[C@H]1CC[C@]2(C)[C@@H]1[C@H](O)C[C@@H]1[C@@]3(C)CC[C@H](O)C(C)(C)[C@@H]3CC[C@]12C
inhibition (INH) [1]: Not Active

CC(C)(C)NCCC[C@](C)(O)[C@H]1CC[C@]2(C)[C@@H]1[C@H](O)C[C@@H]1[C@@]3(C)CC[C@H](O)C(C)(C)[C@@H]3CC[C@]12C
inhibition (INH) [1]: Not Active

CC1(C)[C@@H](O)CC[C@]2(C)[C@H]3C[C@@H](O)[C@@H]4[C@@H]([C@@](C)(O)CCCNC5CC5)CC[C@@]4(C)[C@]3(C)CC[C@@H]12
inhibition (INH) [1]: Not Active

CC1(C)[C@@H](O)CC[C@]2(C)[C@H]3C[C@@H](O)[C@@H]4[C@@H]([C@@](C)(O)CCCNCCCn5ccnc5)CC[C@@]4(C)[C@]3(C)CC[C@@H]12
inhibition (INH) [1]: Not Active

CC1(C)[C@@H](O)CC[C@]2(C)[C@H]3C[C@@H](O)[C@@H]4[C@@H]([C@@](C)(O)CCCNCCN5CCNCC5)CC[C@@]4(C)[C@]3(C)CC[C@@H]12
inhibition (INH) [1]: Not Active

CC1(C)[C@@H](O)CC[C@]2(C)[C@H]3C[C@@H](O)[C@@H]4[C@@H]([C@@](C)(O)CCCNCCCO)CC[C@@]4(C)[C@]3(C)CC[C@@H]12
inhibition (INH) [1]: Not Active

CC(C)=CCC[C@](C)(O)[C@H]1CC[C@]2(C)[C@@H]1[C@H](O)C[C@@H]1[C@@]3(C)CC[C@H](O)C(C)(C)[C@@H]3CC[C@]12C
inhibition (INH) [1]: Not Active | Activity [3]: Non-toxic

COc1ccc(CCN(C)CCC[C@@](C#N)(c2ccc(OC)c(OC)c2)C(C)C)cc1OC
RFU [6]: 98700 | RFU [7]: 53000 | RFU [14]: 46100 | RFU [8]: 35900
